High-throughput results deposited in PubChem by several laboratories.
DTT redox prof: compounds producing H2O2 with reducing agent – biochemical, NIH compound library profiling, artefact control for MLSCN library redox annotation, primary screen; hit rate 0.03% among 200,000; DTT-dependent redox cycling H2O2, phenol red/HRP absorbance; 100% = 100 µM peroxide control, 0% = buffer; activation, % at 10 µM; AID 878, 2007;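 active = activation of at least 50% relative to the plate's high and low controls in the primary single-dose screen; inactive = activation below 50%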;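 note: compound incubated with DTT at 0.8 mM final as the reducing agent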
bCat nuc transl: modulators of beta-catenin nuclear translocation, primary screen, imaging, HeLa cells, immunofluorescence, high-content; nuclear translocation activity, % at 5 µM; hit rate 0.3% among 190,000;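 active = nuclear translocation activity above 50% at 5 µM, with a well cell count of 50 or more; inconclusive = wells under 50 cells across six images, flagged as toxic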;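 note: per-cell ratio of nuclear to cytoplasmic median beta-catenin stain intensity; plate controls were DMSO negative control for no effect and GSK-3 inhibitor IX positive control for full effect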
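Technique: fluorescence imaging of beta-catenin antibody stain plus DAPI / Material: human HeLa cell line / Incubation: compound treatment 24 h, 37°C, 5% CO2 / Read-out basis: % activation of per-cell nuclear versus cytoplasmic median beta-catenin signal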
MT stabilize HCS: microtubule stabilizers in HeLa cells, primary screen, imaging, high-content imaging. HeLa tubulin immunostaining HCS, 24 h; share of cells brighter than vehicle mean+2SD. % tubulin-high responders, % at 10 µM. hit rate 0.83% among 200,000;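 active = plate Z-score above 3 for both tubulin-high and condensed-nucleus cell shares, with cell loss under 80%, at 10 µM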;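 note: anti alpha tubulin signal scored within the nucleus-defined area of each cell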
ROMK primary: ROMK potassium channel modulators, primary screen, cell-based, thallium flux, MLSMR library | B-score at 10 µM | ATP-sensitive inward rectifier potassium channel 1 (Homo sapiens), P48048 | hit rate 2% among 130,000 | Tet-inducible ROMK, thallium flux fluorescence; actives lie on both sides | AID 1918, 2009;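 active = signal ratio slope over the read window, or its plate-corrected B-score, at least 3 SD from the plate mean, either direction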;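 note: B-score of the F/F0 ratio slope over 7 to 12 s after thallium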
Cl transport mod: KCC2 cotransporter modulators, thallium flux, primary screen, cell-based, HEK293 KCC2, FluoZin-2 fluorescence, MLSMR | KCC2 cells, thallium flux FluoZin-2 fluorescence | B-score of Tl+ flux slope (higher = more flux/activation; lower = inhibition) at 10 µM | hit rate 2.2% among 190,000 | AID 1456, 2008;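 active = thallium flux slope and its plate-corrected score both differing from the plate sample mean at a set confidence after two filtering rounds, in either direction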;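 note: slope of fluorescence scaled to starting intensity during 10 to 20 s after thallium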
Target sequence (Q9H2X9 whole entry, looked up): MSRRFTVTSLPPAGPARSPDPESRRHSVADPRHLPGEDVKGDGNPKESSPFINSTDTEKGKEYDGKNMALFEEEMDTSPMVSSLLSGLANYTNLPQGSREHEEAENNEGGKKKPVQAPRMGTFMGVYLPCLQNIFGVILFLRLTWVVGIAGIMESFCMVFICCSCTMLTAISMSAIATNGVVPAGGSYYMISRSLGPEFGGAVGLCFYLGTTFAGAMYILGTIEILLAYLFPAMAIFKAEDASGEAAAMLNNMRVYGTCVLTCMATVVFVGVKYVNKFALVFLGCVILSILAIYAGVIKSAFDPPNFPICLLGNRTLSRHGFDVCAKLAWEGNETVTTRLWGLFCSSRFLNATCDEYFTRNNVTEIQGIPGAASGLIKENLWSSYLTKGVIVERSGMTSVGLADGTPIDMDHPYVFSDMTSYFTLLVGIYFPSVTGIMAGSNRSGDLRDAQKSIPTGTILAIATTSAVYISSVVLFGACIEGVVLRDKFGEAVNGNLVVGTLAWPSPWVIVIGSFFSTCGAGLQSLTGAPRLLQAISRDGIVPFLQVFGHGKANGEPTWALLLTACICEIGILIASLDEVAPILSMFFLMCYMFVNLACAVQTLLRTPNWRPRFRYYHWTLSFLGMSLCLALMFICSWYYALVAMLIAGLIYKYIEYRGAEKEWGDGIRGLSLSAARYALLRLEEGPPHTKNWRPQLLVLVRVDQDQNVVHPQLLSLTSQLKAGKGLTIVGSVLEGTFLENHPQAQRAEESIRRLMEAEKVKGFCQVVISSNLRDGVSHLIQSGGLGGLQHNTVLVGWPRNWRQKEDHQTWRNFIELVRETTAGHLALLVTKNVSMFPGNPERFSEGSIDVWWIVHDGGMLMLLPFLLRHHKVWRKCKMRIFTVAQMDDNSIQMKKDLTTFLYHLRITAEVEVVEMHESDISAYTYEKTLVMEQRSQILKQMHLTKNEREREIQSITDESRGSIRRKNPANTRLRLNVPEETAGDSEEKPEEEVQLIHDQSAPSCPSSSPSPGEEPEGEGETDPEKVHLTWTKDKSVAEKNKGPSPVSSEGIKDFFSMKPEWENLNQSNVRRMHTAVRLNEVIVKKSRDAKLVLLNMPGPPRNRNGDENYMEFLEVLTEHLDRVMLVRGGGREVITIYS
ROMK retest: ROMK channel modulator hit retest, confirmation, cell-based, thallium flux, duplicate, resupplied hits | hit rate 54% among 3,000 | normalized thallium flux (F/F0 slope) at 10 µM | fluorescence ratio; active compounds read low | shares compounds with ROMK primary;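 active = Flux at 10 µM at least 3 SD below or above vehicle control mean in one or both replicates; inconclusive = no clear call, values can overlap the other calls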
Numbers without * were called inactive; ? = inconclusive; · = not tested or not shown. In the library only some 3.7% were active in any assay of this set; here they are far more common.

SMILES	DTT redox prof	bCat nuc transl	MT stabilize HCS	ROMK primary	Cl transport mod	ROMK retest
CC(C)NC(=O)/C(C#N)=C/c1ccc(N(C)C)o1	·	0	·	-7.4*	-1.3	0.047*
NCCOc1ccc(C23CC4CC(CC(C4)C2)C3)cc1	-2	1	4	-2.9*	0.31	0.063*
CCCc1[nH]n(-c2ccc(F)cc2)c(=O)c1C=NCC1CCCO1 (stereo not drawn)	0	-2	3	·	-0.67	·
Cn1c(=O)cc(Nc2ccccc2)c2c(=O)n(-c3ccccc3)c(=O)n(-c3ccccc3)c21	·	4	·	·	0	·
Cc1nc(-c2ccccc2)cc(N2CCCC2)n1	3	-1	1	0.11	0.017	·
CC(Oc1ccccc1)c1ccnc(N)n1 (stereo not drawn)	-1	0	2	2.1	0.8	·
CCOC(=O)CC(NC(=O)CCc1c(C)nc2ncnn2c1C)c1ccc(C)cc1 (stereo not drawn)	0	0	3	0.0027	-0.56	·
COC(=O)/C=C1\SC(=NC(=O)c2cccc(Cl)c2)NC1=O	4	-2	1	·	1.6	0.052*
CCOc1ccc(-n2c(C)nc(O)c2N=Nc2ccccc2)cc1	4	-2	3	1.1	1.5	·
COc1ccccc1-n1cnnc1SCC(=O)c1c[nH]c2ccccc12	0	-1	3	-0.43	0.31	·
COc1cccc(/C=C/C(=O)N2CCN(S(=O)(=O)c3ccccc3)CC2)c1OC	·	2	·	·	·	·
Cc1ccc(-n2cc(CNC(C)c3cnn(C)c3C)c(-c3ccc(F)cc3)n2)cc1 (stereo not drawn)	-1	-1	3	-4.1*	0.2	0.054*
Cc1cccc(N2CCN(C(=O)c3cccc(N4C(=O)C5CC=CC(C)C5C4=O)c3)CC2)c1C (stereo not drawn)	1	-12	2	-1.7	0.018	·
NS(=O)(=O)c1ccc(O)c(NC(=O)c2ccc([N+](=O)[O-])cc2)c1	0	0	3	-0.013	0.19	·
NNC(=S)Nc1c(Br)cc(F)cc1Br	·	0	·	·	·	·
COc1cc(C(=O)N/N=C/c2sccc2C)cc(OC)c1OC	0	85*	12*	5.1*	-0.1	?
COc1ccc(Cn2nnnc2C(c2ccc(F)cc2)N2CCN(C3CCCC3)CC2)cc1 (stereo not drawn)	-1	1	4	-4.2*	·	0.053*
O=C1N=C(N2CCOCC2)S/C1=C/c1ccc(-c2ccccc2Cl)o1	3	-1	2	·	·	0.056*
C=C(C)c1cccc(C(C)(C)NC(=O)N2CCN(C/C=C/c3ccccc3)CC2)c1	0	3	3	·	0.31	·
CCN(CC)C(=O)C1CCCN(c2ccc([N+](=O)[O-])cc2/C=N/NC(=O)c2ccc([N+](=O)[O-])cc2)C1 (stereo not drawn)	-5	·	3	·	-1.2	?
C=CCNC(=S)Nc1ccc(F)cc1F	0	-2	4	0.34	-0.52	·
CCOCCCNC(=O)/C(C#N)=C/c1ccccc1F	-1	-1	3	-3.9*	0.31	0.052*
Cc1ccc(/C=C/S(=O)(=O)NCc2ccc(F)cc2)cc1	0	3	2	-1.2	-0.96	·
O=C(CCCSc1nc(-c2ccco2)cc(C(F)(F)F)n1)Nc1ccc2c(c1)OCO2	1	-1	5	·	-0.4	·
COc1coc(C(O)CN)cc1=O (stereo not drawn)	-1	·	3	1.9	0.13	·
SMILES	DTT redox prof	bCat nuc transl	MT stabilize HCS	ROMK primary	Cl transport mod	ROMK retest
CCN1C(=O)c2cccc3c(S(=O)(=O)Nc4ccccc4OC)ccc1c23	1	-1	6	·	-1.6	0.062*
Cc1ccc(-c2csc3ncn(Cc4ccc(C(=O)O)cc4)c(=O)c23)cc1C	-1	0	3	·	-0.97	·
CN(C(=O)COC(=O)COc1ccc(Cl)cc1)C1CCCCC1	1	-6	3	·	-0.067	0.074
Cc1cc(N2CCOCC2)ccc1/C=C\[N+](=O)[O-]	0	·	3	-4.5*	-0.033	0.05*
CCCCOC(=O)CSC1=C(C#N)C(c2cccnc2)C(C(=O)OCC)=C(c2ccccc2)N1 (stereo not drawn)	-2	-2	4	-3.4*	-1.4	0.067*
COC(=O)C(/C=N/OCc1ccc([N+](=O)[O-])cc1)NC(=O)c1cccc(Cl)c1 (stereo not drawn)	0	2	1	-1.5	-1.6	·
COc1ccccc1-n1cnc2cc(NCc3ccco3)ccc21	0	131*	32*	7.9*	-1.3	0.088
COc1ccc(C(=O)NCCc2ccc(F)cc2)cc1OC	-1	0	2	0.069	0.022	·
CCn1c(/C=C/Nc2ccccc2)[n+](CC)c2ccc(Cl)cc21	0	0	5	-3.2*	-1.6	?
O=C1c2ccccc2S(=O)(=O)N1CC1CC(c2ccccc2)=NO1 (stereo not drawn)	-1	0	4	2.1*	·	0.068*
CCOc1ccc(C(C)=O)cc1CSC(=N)N	0	0	3	-0.49	-0.54	·
Fc1ccc(-c2ccnc(=S)[nH]2)cc1	-1	-3	1	·	·	·
CCCCN(CCCC)C(=O)CSc1nnc2n(C)c(=O)c3c4c(sc3n12)CCCC4	-1	-1	3	-3.6*	0.31	0.049*
CC(C)C(c1nnnn1Cc1ccc(F)cc1)N1CCN(C2CCCC2)CC1 (stereo not drawn)	-2	0	2	-4.6*	-0.021	0.059*
O=C(c1ccc(COc2ccc(Cl)cc2)o1)N1N=C(C(F)F)CC1(O)C(F)F (stereo not drawn)	0	0	3	·	-2	·
O=S(=O)(Nc1nc2ccccc2nc1Nc1ccc2c(c1)OCCO2)c1cccs1	1	-10	3	·	-2.9	?
Cc1ccc(C(=O)NCC(=O)N/N=C/c2cccs2)cc1C	0	-3	3	0.97	-0.83	·
CC(C)c1ccc(/C=N/NC(=O)c2nnn(-c3nonc3N)c2CSC2=NCCS2)cc1	0	-2	3	-0.018	-0.54	·
COc1ccc(NC(=O)c2ccc(-c3ccc([N+](=O)[O-])cc3)o2)cc1	-1	-1	2	-0.42	-0.07	·
CCOc1ccc2[nH]c(=O)c(CN(Cc3cccs3)C(CC)c3nnnn3C(C)(C)CC)cc2c1 (stereo not drawn)	0	-1	11	-2.1	-0.32	·
Cc1cc(C)nc(SCC(=O)Nc2nc(-c3ccccc3)c(-c3ccccc3)o2)n1	0	-2	7	·	-1.4	·
Clc1ccc(CNc2ccccc2NCc2ccc(Cl)nc2)cn1	0	1	3	-0.028	0.77	·
COCCNC(=O)C1CCCN(c2ncccn2)C1 (stereo not drawn)	3	1	3	·	2.4	·
